Columns and labels:
[1] = tested on: Cryptococcus gattii species complex; experiment: Antimicrobial activity against Cryptococcus gattii serotype B isolate NIH771 assessed as heteroresistant isolates at 2 ug/ml; format: functional, Cryptococcus bacillisporus
Method in brief: (§1)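 Population analysis: cells suspended in sterile saline at 1 × 10³ to 4 × 10³ CFU/ml and plated on plain YPD agar or YPD agar with various fluconazole concentrations. Plates incubated at 30°C for 72 h. The resistant subpopulation at each concentration is recorded as a percentage of the population.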

[2] = tested on: Cryptococcus gattii species complex; experiment: Antimicrobial activity against Cryptococcus gattii serotype B isolate B5765 assessed as heteroresistant isolates at 2 ug/ml; format: functional, Cryptococcus bacillisporus; method in brief: as §1
[3] = tested on: Cryptococcus gattii species complex; experiment: Antimicrobial activity against Cryptococcus gattii serotype B isolate RB22 assessed as heteroresistant isolates at 2 ug/ml; format: functional, Cryptococcus bacillisporus
Method in brief: (§2)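 Population analysis: saline cell suspensions (1 × 103 to 4 × 10^3 CFU/ml) plated on plain YPD agar or YPD agar with various fluconazole concentrations; growth recorded after 72 h at 30°C; percentage of resistant subpopulation at each drug level calculated relative to drug-free plate growth.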

[4] = tested on: Cryptococcus gattii species complex; experiment: Antimicrobial activity against Cryptococcus gattii serotype C isolate NIH257 assessed as heteroresistant isolates at 2 ug/ml; format: functional, Cryptococcus bacillisporus
Method in brief: (§3)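 Cell suspensions of 1 × 10^3 to 4 × 10^3 CFU/ml were made in sterile saline and plated on plain YPD agar or YPD agar with various fluconazole concentrations. Plates were incubated at 30°C for 72 h, and the percentage of resistant subpopulation emerging was recorded.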

[5] = tested on: Cryptococcus bacillisporus; experiment: Antimicrobial activity against Cryptococcus gattii serotype C isolate NIH191 assessed as heteroresistant isolates at 2 ug/ml; format: functional; method in brief: as §2
[6] = tested on: Cryptococcus gattii species complex; experiment: Antimicrobial activity against Cryptococcus gattii serotype B isolate NIH200 assessed as heteroresistant isolates at 4 ug/ml; format: functional, Cryptococcus bacillisporus; method in brief: as §1
[7] = tested on: Cryptococcus gattii species complex; experiment: Antimicrobial activity against Cryptococcus gattii serotype B isolate NIH412 assessed as heteroresistant isolates at 4 ug/ml; format: functional, Cryptococcus bacillisporus; method in brief: as §1
[8] = tested on: Cryptococcus gattii species complex; experiment: Antimicrobial activity against Cryptococcus gattii serotype B isolate NIH535 assessed as heteroresistant isolates at 4 ug/ml; format: functional, Cryptococcus bacillisporus; method in brief: as §1
[9] = tested on: Cryptococcus gattii species complex; experiment: Antimicrobial activity against Cryptococcus gattii serotype B isolate NIH367 assessed as heteroresistant isolates at 4 ug/ml; format: functional, Cryptococcus bacillisporus; method in brief: as §1
[10] = tested on: Cryptococcus gattii species complex; experiment: Antimicrobial activity against Cryptococcus gattii serotype B isolate NIH771 assessed as heteroresistant isolates at 4 ug/ml; format: functional, Cryptococcus bacillisporus; method in brief: as §2
[11] = tested on: Cryptococcus gattii species complex; experiment: Antimicrobial activity against Cryptococcus gattii serotype B isolate B5765 assessed as heteroresistant isolates at 4 ug/ml; format: functional, Cryptococcus bacillisporus; method in brief: as §1
[12] = tested on: Cryptococcus gattii species complex; experiment: Antimicrobial activity against Cryptococcus gattii serotype C isolate NIH18 assessed as heteroresistant isolates at 4 ug/ml; format: functional, Cryptococcus bacillisporus; method in brief: as §2
[13] = tested on: Cryptococcus gattii species complex; experiment: Antimicrobial activity against Cryptococcus gattii serotype B isolate RB-14 assessed as concentration required for heteroresistance; format: functional, Cryptococcus bacillisporus
[14] = tested on: Cryptococcus gattii species complex; experiment: Antimicrobial activity against Cryptococcus gattii serotype B isolate RB-33 assessed as concentration required for heteroresistance; format: functional, Cryptococcus bacillisporus
[15] = tested on: Cryptococcus gattii species complex; experiment: Antimicrobial activity against Cryptococcus gattii serotype B isolate B5788 assessed as concentration required for heteroresistance; format: functional, Cryptococcus bacillisporus
Method in brief: (§4)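 Fluconazole spot test: 10-fold serial dilutions of each single-colony-purified strain spotted on YPD agar alone and YPD agar with fluconazole at 4 to 128 μg/ml. The level of heteroresistance to fluconazole (LHF) is the lowest drug concentration at which minor resistant subpopulations emerge within the spot.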

[16] = tested on: Cryptococcus gattii species complex; experiment: Antimicrobial activity against Cryptococcus gattii serotype C isolate NIH139 assessed as concentration required for heteroresistance; format: functional, Cryptococcus bacillisporus
[17] = tested on: Cryptococcus gattii species complex; experiment: Antimicrobial activity against Cryptococcus gattii serotype C isolate NIH178 assessed as concentration required for heteroresistance; format: functional, Cryptococcus bacillisporus
[18] = tested on: Cryptococcus gattii species complex; experiment: Antimicrobial activity against Cryptococcus gattii serotype C isolate NIH298 assessed as concentration required for heteroresistance; format: functional, Cryptococcus bacillisporus
Method in brief: (§5)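 […] on YPD agar at 4 to 128 μg/ml. The lowest drug concentration at which minor resistant subpopulations emerged within the patch was scored as the strain's level of heteroresistance.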

[19] = tested on: Cryptococcus gattii species complex; experiment: Antimicrobial activity against Cryptococcus gattii serotype C isolate NIH917 assessed as concentration required for heteroresistance; format: functional, Cryptococcus bacillisporus; method in brief: as §5
[20] = tested on: Cryptococcus gattii species complex; experiment: Antimicrobial activity against Cryptococcus gattii serotype C isolate H0058-1-78 assessed as concentration required for heteroresistance; format: functional, Cryptococcus bacillisporus
[21] = tested on: Cryptococcus gattii species complex; experiment: Antimicrobial activity against Cryptococcus gattii serotype C isolate H0058-1-2023 assessed as concentration required for heteroresistance; format: functional, Cryptococcus bacillisporus
[22] = tested on: Cryptococcus gattii species complex; experiment: Antimicrobial activity against Cryptococcus gattii serotype C isolate H0058-1-1875 assessed as concentration required for heteroresistance; format: functional, Cryptococcus bacillisporus
[23] = tested on: Cryptococcus gattii species complex; experiment: Antimicrobial activity against Cryptococcus gattii serotype B isolate NIH535 assessed as heteroresistant isolates at 2 ug/ml; format: functional, Cryptococcus bacillisporus; method in brief: as §1
[24] = tested on: Cryptococcus gattii species complex; experiment: Antimicrobial activity against Cryptococcus gattii serotype B isolate NIH189 assessed as heteroresistant isolates at 2 ug/ml; format: functional, Cryptococcus bacillisporus; method in brief: as §1
[25] = tested on: Cryptococcus gattii species complex; experiment: Antimicrobial activity against Cryptococcus gattii serotype B isolate NIH412 assessed as concentration required for heteroresistance; format: functional, Cryptococcus bacillisporus; method in brief: as §4
[26] = tested on: Cryptococcus gattii species complex; experiment: Antimicrobial activity against Cryptococcus gattii serotype B isolate NIH744 assessed as concentration required for heteroresistance; format: functional, Cryptococcus bacillisporus; method in brief: as §4
[27] = tested on: Cryptococcus gattii species complex; experiment: Antimicrobial activity against Cryptococcus gattii serotype B isolate NIH767 assessed as concentration required for heteroresistance; format: functional, Cryptococcus bacillisporus; method in brief: as §4
[28] = tested on: Cryptococcus gattii species complex; experiment: Antimicrobial activity against Cryptococcus gattii serotype B isolate RB-1 assessed as concentration required for heteroresistance; format: functional, Cryptococcus bacillisporus
[29] = tested on: Cryptococcus gattii species complex; experiment: Antimicrobial activity against Cryptococcus gattii serotype B isolate RB-4 assessed as concentration required for heteroresistance; format: functional, Cryptococcus bacillisporus
[30] = tested on: Cryptococcus gattii species complex; experiment: Antimicrobial activity against Cryptococcus gattii serotype B isolate RB-9 assessed as concentration required for heteroresistance; format: functional, Cryptococcus bacillisporus
[31] = tested on: Cryptococcus gattii species complex; experiment: Antimicrobial activity against Cryptococcus gattii serotype B isolate NIH200 assessed as concentration required for heteroresistance; format: functional, Cryptococcus bacillisporus; method in brief: as §4
[32] = tested on: Cryptococcus gattii species complex; experiment: Antimicrobial activity against Cryptococcus gattii serotype B isolate RB14 assessed as heteroresistant isolates at 32 ug/ml; format: functional, Cryptococcus bacillisporus; method in brief: as §2
[33] = tested on: Cryptococcus gattii species complex; experiment: Antimicrobial activity against Cryptococcus gattii serotype B isolate RAM15 assessed as heteroresistant isolates at 32 ug/ml; format: functional, Cryptococcus bacillisporus; method in brief: as §2
[34] = tested on: Cryptococcus bacillisporus; experiment: Antimicrobial activity against Cryptococcus gattii serotype C isolate NIH191 assessed as heteroresistant isolates at 32 ug/ml; format: functional; method in brief: as §2
[35] = tested on: Cryptococcus gattii species complex; experiment: Antimicrobial activity against Cryptococcus gattii serotype C isolate H0058-1-1686 assessed as heteroresistant isolates at 4 ug/ml; format: functional, Cryptococcus bacillisporus; method in brief: as §2
[36] = tested on: Cryptococcus gattii species complex; experiment: Antimicrobial activity against Cryptococcus gattii serotype B isolate NIH198 assessed as heteroresistant isolates at 8 ug/ml; format: functional, Cryptococcus bacillisporus; method in brief: as §1
[37] = tested on: Cryptococcus gattii species complex; experiment: Antimicrobial activity against Cryptococcus gattii serotype B isolate B5763 assessed as heteroresistant isolates at 8 ug/ml; format: functional, Cryptococcus bacillisporus; method in brief: as §1
[38] = tested on: Cryptococcus gattii species complex; experiment: Antimicrobial activity against Cryptococcus gattii serotype B isolate B5765 assessed as heteroresistant isolates at 8 ug/ml; format: functional, Cryptococcus bacillisporus; method in brief: as §1
[39] = tested on: Cryptococcus gattii species complex; experiment: Antimicrobial activity against Cryptococcus gattii serotype B isolate NIH184 assessed as heteroresistant isolates at 16 ug/ml; format: functional, Cryptococcus bacillisporus; method in brief: as §1
[40] = tested on: Cryptococcus deuterogattii; experiment: Antimicrobial activity against Cryptococcus gattii serotype B isolate NIH444 assessed as heteroresistant isolates at 16 ug/ml; format: functional, Cryptococcus bacillisporus; method in brief: as §1
[41] = tested on: Cryptococcus gattii species complex; experiment: Antimicrobial activity against Cryptococcus gattii serotype B isolate NIH189 assessed as heteroresistant isolates at 16 ug/ml; format: functional, Cryptococcus bacillisporus; method in brief: as §1
[42] = tested on: Cryptococcus gattii species complex; experiment: Antimicrobial activity against Cryptococcus gattii serotype B isolate NIH367 assessed as heteroresistant isolates at 16 ug/ml; format: functional, Cryptococcus bacillisporus; method in brief: as §1
[43] = tested on: Cryptococcus gattii species complex; experiment: Antimicrobial activity against Cryptococcus gattii serotype C isolate NIH34 assessed as heteroresistant isolates at 16 ug/ml; format: functional, Cryptococcus bacillisporus; method in brief: as §3

Compound OC(Cn1cncn1)(Cn1cncn1)c1ccc(F)cc1F [FLUCONAZOLE] has an Activity [1] of 100%, an Activity [2] of 100% and an Activity [3] of 100%. It also gave an Activity [4] of 100%, an Activity [5] of 100% and an Activity [6] of 0.1%. The Activity [7] was 0.07%, the Activity [8] was 0.1% and the Activity [9] was 100%. It also gave an Activity [10] of 100%, an Activity [11] of 100% and an Activity [12] of 100%. The Activity [13] was 32 µg/mL, the Activity [14] was 32 µg/mL and the Activity [15] was 8 µg/mL. For the same compound, the Activity [16] was 32 µg/mL, the Activity [17] was 32 µg/mL and the Activity [18] was 32 µg/mL. The Activity [19] was 32 µg/mL, the Activity [20] was 32 µg/mL and the Activity [21] was 32 µg/mL. It also gave an Activity [22] of 32 µg/mL, an Activity [23] of 100% and an Activity [24] of 100%. For the same compound, the Activity [25] was 4 µg/mL, the Activity [26] was 32 µg/mL and the Activity [27] was 32 µg/mL. For the same compound, the Activity [28] was 32 µg/mL, the Activity [29] was 32 µg/mL and the Activity [30] was 32 µg/mL. For the same compound, the Activity [31] was 4 µg/mL, the Activity [32] was 0.8% and the Activity [33] was 10%. It also gave an Activity [34] of 20%, an Activity [35] of 100% and an Activity [36] of 100%. For the same compound, the Activity [37] was 0.03%, the Activity [38] was 100% and the Activity [39] was 35%. It also gave an Activity [40] of 100%, an Activity [41] of 0.7% and an Activity [42] of 9%. For the same compound, the Activity [43] was 0.22%.

— ChEMBL document CHEMBL1255501, “Heteroresistance of Cryptococcus gattii to fluconazole” (2010)
